Laboratory results from ChEMBL document CHEMBL1649368, “Novel isatinyl thiosemicarbazones derivatives as potential molecule to combat HIV-TB co-infection” (Eur J Med Chem, 2011).
Converted amounts (≈) assume the structure as drawn.

Columns and labels:
[1] = test system: Mycobacterium tuberculosis; test: Antimycobacterial activity against Mycobacterium tuberculosis H37Ra by agar dilution method; type: functional
How it was run: (§1)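 Log-phase MTB was tested by agar dilution on Middlebrook 7H11 with OADC, following NCCLS guidance. MIC was the lowest concentration giving complete growth inhibition, determined in triplicate.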

[2] = test system: Human immunodeficiency virus 1; test: Antiviral activity against HIV1 3B infected in human MT4 cells assessed as protection against virus-induced cytopathogenicity after 5 days by microtiter plate analysis; type: functional, organism-based; conditions: Human immunodeficiency virus 1, 3B, MT4, 120 h
How it was run: (§2)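 MT-4 cells were grown in RPMI-1640 DM with 10% heat-inactivated calf serum and gentamicin. HIV-1 IIIB (100 CCID50) or mock infection was run in parallel with compounds in triplicate, at 37 °C and 5% CO2 for 5 days. Viability was read by MTT spectrophotometry. EC50 was the 50% reduction in virus cytopathic effect; CC50 was the 50% loss of mock-infected cell viability.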

[3] = Cytotoxicity against human MT4 cells after 5 days by spectrophotometry; type: cell-based; how it was run: as §2
[4] = test system: Mycobacterium tuberculosis; test: Antimycobacterial activity against Mycobacterium tuberculosis H37Ra assessed as inhibition of bacterial growth in dormant phase; type: functional
How it was run: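 MTB grown in 7H9 with glycerol, OADC and Tween 80 at 37 °C with rolling to OD600 ~0.6, then washed and held in PBS 6 weeks at 37 °C. Starved cells (~1×10^7 in 1 mL PBS) were exposed to compounds in DMSO at various concentrations for 7 days with shaking. After washing, dilutions were plated on antibiotic-free 7H11 and counted after 4 weeks. MIC was complete growth inhibition, in triplicate.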

[5] = test system: Mycobacterium tuberculosis; test: Antimycobacterial activity against Mycobacterium tuberculosis H37Ra assessed as inhibition of bacterial growth in log phase by agar dilution method; type: functional; how it was run: as §1

Compound	MIC [1]	EC50 [2]	CC50 at 120 h [3]	MIC [4]	MIC [5]
CCn1cc(C(=O)O)c(=O)c2cc(F)c(N3CCN(CN4C(=O)/C(=N\NC(=S)NO)c5cc(F)ccc54)C(C)C3)c(F)c21 (configuration not stated)	0.65 µM (≈ 0.401 µg/mL)	9.93 µM	187 µM	36.9 µM (≈ 22.8 µg/mL)	0.65 µM (≈ 0.401 µg/mL)
CONC(=S)N/N=C1\C(=O)N(CN2CCN(c3ccccc3)CC2)c2ccc(F)cc21	7.07 µM (≈ 3.13 µg/mL)	18.1 µM	227 µM		
CCn1cc(C(=O)O)c(=O)c2cc(F)c(N3CCN(CN4C(=O)/C(=N\NC(=S)NOC)c5cc(F)ccc54)CC3)cc21	0.67 µM (≈ 0.402 µg/mL)	10.5 µM	144 µM	17 µM (≈ 10.2 µg/mL)	4.25 µM (≈ 2.55 µg/mL)
Cc1ccc2c(c1)/C(=N/NC(=S)NO)C(=O)N2CN(C)C	81.3 µM (≈ 25 µg/mL)	113 µM	651 µM		
CONC(=S)N/N=C1\C(=O)N(CN(C)C)c2ccc(Cl)cc21	18.3 µM (≈ 6.25 µg/mL)	57.9 µM	552 µM		
CCN(CC)CN1C(=O)/C(=N\NC(=S)NO)c2cc(C)ccc21	11.8 µM (≈ 3.97 µg/mL)	57.6 µM	534 µM		
CONC(=S)N/N=C1\C(=O)N(CN(C)C)c2ccc(C)cc21	19.4 µM (≈ 6.25 µg/mL)	64.1 µM	622 µM		
CCn1cc(C(=O)O)c(=O)c2cc(F)c(N3CCN(CN4C(=O)/C(=N\NC(=S)NO)c5cc(C)ccc54)CC3)cc21	1.34 µM (≈ 0.779 µg/mL)	16.9 µM	327 µM		
CCn1cc(C(=O)O)c(=O)c2cc(F)c(N3CCN(CN4C(=O)/C(=N\NC(=S)NOC)c5cc(C)ccc54)C(C)C3)c(F)c21 (configuration not stated)	1.24 µM (≈ 0.778 µg/mL)	5.74 µM	156 µM		
CCn1cc(C(=O)O)c(=O)c2cc(F)c(N3CCN(CN4C(=O)/C(=N\NC(=S)NO)c5cc(Cl)ccc54)C(C)C3)c(F)c21 (configuration not stated)	1.23 µM (≈ 0.78 µg/mL)	23.2 µM	209 µM		
CONC(=S)N/N=C1\C(=O)N(CN2CCN(c3c(F)cc4c(=O)c(C(=O)O)cn(C5CC5)c4c3OC)CC2C)c2ccc(F)cc21 (configuration not stated)	0.15 µM (≈ 0.0984 µg/mL)	1.88 µM	171 µM		
CONC(=S)N/N=C1\C(=O)N(CN2CCN(c3ccc(OC)cc3)CC2)c2ccc(Cl)cc21	12.8 µM (≈ 6.25 µg/mL)	13.1 µM	221 µM		
O=C1/C(=N\NC(=S)NO)c2cc(F)ccc2N1CN1CCOCC1	4.41 µM (≈ 1.56 µg/mL)	61.4 µM	465 µM		
CONC(=S)N/N=C1\C(=O)N(CN2CCN(c3c(F)cc4c(=O)c(C(=O)O)cn(C5CC5)c4c3OC)CC2C)c2ccc(Cl)cc21 (configuration not stated)	0.3 µM (≈ 0.202 µg/mL)	7.14 µM	164 µM		
COc1ccc(N2CCN(CN3C(=O)/C(=N\NC(=S)NO)c4cc(C)ccc43)CC2)cc1	13.8 µM (≈ 6.25 µg/mL)	15 µM	321 µM		
CONC(=S)N/N=C1\C(=O)N(CN2CCN(c3c(F)cc4c(=O)c(C(=O)O)cn(C5CC5)c4c3OC)CC2C)c2ccc(C)cc21 (configuration not stated)	0.31 µM (≈ 0.202 µg/mL)	1.86 µM	154 µM	17.8 µM (≈ 11.6 µg/mL)	0.31 µM (≈ 0.202 µg/mL)
O=C(O)c1cn(C2CC2)c2cc(N3CCN(CN4C(=O)/C(=N\NC(=S)NO)c5cc(F)ccc54)CC3)c(F)cc2c1=O	0.33 µM (≈ 0.197 µg/mL)	16.5 µM	222 µM	13.1 µM (≈ 7.82 µg/mL)	3.27 µM (≈ 1.95 µg/mL)
CCn1cc(C(=O)O)c(=O)c2cc(F)c(N3CCN(CN4C(=O)/C(=N\NC(=S)NOC)c5cc(F)ccc54)C(C)C3)c(F)c21 (configuration not stated)	0.63 µM (≈ 0.398 µg/mL)	4.43 µM	178 µM		
Cc1ccc2c(c1)/C(=N/NC(=S)NO)C(=O)N2CN1CCN(c2ccccc2)CC1	14.7 µM (≈ 6.25 µg/mL)	19.3 µM	420 µM		
O=C1/C(=N\NC(=S)NO)c2cc(Cl)ccc2N1CN1CCN(c2ccccc2)CC1	28.1 µM (≈ 12.5 µg/mL)	28.3 µM	273 µM		
Cc1ccnc2c1NC(=O)c1cccnc1N2C1CC1 [NEVIRAPINE]		0.13 µM	156 µM		
O=C1/C(=N\NC(=S)NO)c2cc(F)ccc2N1CN1CCN(c2ccccc2)CC1	7.3 µM (≈ 3.13 µg/mL)	19.6 µM	251 µM		
CONC(=S)N/N=C1\C(=O)N(CN2CCOCC2)c2ccc(C)cc21	4.29 µM (≈ 1.56 µg/mL)	45.1 µM	365 µM		
COc1ccc(N2CCN(CN3C(=O)/C(=N\NC(=S)NO)c4cc(Cl)ccc43)CC2)cc1	13.2 µM (≈ 6.25 µg/mL)	21.3 µM	279 µM		
O=C(O)c1cn(C2CC2)c2cc(N3CCN(CN4C(=O)/C(=N\NC(=S)NO)c5cc(Cl)ccc54)CC3)c(F)cc2c1=O	2.54 µM (≈ 1.56 µg/mL)	33.4 µM	229 µM		
CCn1cc(C(=O)O)c(=O)c2cc(F)c(N3CCN(CN4C(=O)/C(=N\NC(=S)NO)c5cc(F)ccc54)CC3)cc21	1.33 µM (≈ 0.779 µg/mL)	18.4 µM	208 µM		

Compound	MIC [1]	EC50 [2]	CC50 at 120 h [3]	MIC [4]	MIC [5]
CCn1cc(C(=O)O)c(=O)c2cc(F)c(N3CCN(CN4C(=O)/C(=N\NC(=S)NOC)c5cc(Cl)ccc54)C(C)C3)c(F)c21 (configuration not stated)	1.2 µM (≈ 0.778 µg/mL)	9.26 µM	180 µM		
COc1c(N2CCN(CN3C(=O)/C(=N\NC(=S)NO)c4cc(C)ccc43)C(C)C2)c(F)cc2c(=O)c(C(=O)O)cn(C3CC3)c12 (configuration not stated)	0.63 µM (≈ 0.402 µg/mL)	11.1 µM	276 µM		
CN(C)CN1C(=O)/C(=N\NC(=S)NO)c2cc(Cl)ccc21	76.3 µM (≈ 25 µg/mL)	130 µM	610 µM		
COc1c(N2CCN(CN3C(=O)/C(=N\NC(=S)NO)c4cc(Cl)ccc43)C(C)C2)c(F)cc2c(=O)c(C(=O)O)cn(C3CC3)c12 (configuration not stated)	1.19 µM (≈ 0.783 µg/mL)	15.3 µM	234 µM		
CCN(CC)CN1C(=O)/C(=N\NC(=S)NOC)c2cc(F)ccc21	4.41 µM (≈ 1.56 µg/mL)	29.7 µM	490 µM		
CONC(=S)N/N=C1\C(=O)N(CN(C)C)c2ccc(F)cc21	9.62 µM (≈ 3.13 µg/mL)	37.8 µM	560 µM		
O=C1/C(=N\NC(=S)NO)c2cc(Cl)ccc2N1CN1CCN(c2ccc(Cl)cc2)CC1	13 µM (≈ 6.25 µg/mL)	11.1 µM	268 µM		
NNC(=O)c1ccncc1 [ISONIAZID]				182 µM (≈ 25 µg/mL)	0.36 µM (≈ 0.0494 µg/mL)
Cc1ccc2c(c1)/C(=N/NC(=S)NO)C(=O)N2CN1CCOCC1	8.96 µM (≈ 3.13 µg/mL)	93.6 µM	572 µM		
Cc1ccc2c(c1)/C(=N/NC(=S)NO)C(=O)N2CN1CCN(c2cc3c(cc2F)c(=O)c(C(=O)O)cn3C2CC2)CC1	0.67 µM (≈ 0.398 µg/mL)	20.9 µM	304 µM	12.1 µM (≈ 7.19 µg/mL)	
CONC(=S)N/N=C1\C(=O)N(CN2CCN(c3ccccc3)CC2)c2ccc(C)cc21	12.4 µM (≈ 5.42 µg/mL)	17.3 µM	276 µM		
COc1ccc(N2CCN(CN3C(=O)/C(=N\NC(=S)NO)c4cc(F)ccc43)CC2)cc1	6.83 µM (≈ 3.13 µg/mL)	14.7 µM	260 µM		
CONC(=S)N/N=C1\C(=O)N(CN2CCN(c3cc4c(cc3F)c(=O)c(C(=O)O)cn4C3CC3)CC2)c2ccc(F)cc21	0.31 µM (≈ 0.19 µg/mL)	11.4 µM	255 µM		
CCn1cc(C(=O)O)c(=O)c2cc(F)c(N3CCN(CN4C(=O)/C(=N\NC(=S)NOC)c5cc(C)ccc54)CC3)cc21	1.31 µM (≈ 0.78 µg/mL)	11.4 µM	238 µM		
CCN(CC)CN1C(=O)/C(=N\NC(=S)NOC)c2cc(Cl)ccc21	16.9 µM (≈ 6.25 µg/mL)	58.4 µM	454 µM		
CCN(CC)CN1C(=O)/C(=N\NC(=S)NO)c2cc(F)ccc21	9.22 µM (≈ 3.13 µg/mL)	36.2 µM	521 µM		
CCn1cc(C(=O)O)c(=O)c2cc(F)c(N3CCN(CN4C(=O)/C(=N\NC(=S)NO)c5cc(Cl)ccc54)CC3)cc21	1.3 µM (≈ 0.783 µg/mL)	27.2 µM	186 µM		
O=C1/C(=N\NC(=S)NO)c2cc(Cl)ccc2N1CN1CCOCC1	6.11 µM (≈ 2.26 µg/mL)	35.1 µM	348 µM		
CCN(CC)CN1C(=O)/C(=N\NC(=S)NO)c2cc(Cl)ccc21	70.3 µM (≈ 25 µg/mL)	121 µM	562 µM		
CN(C)CN1C(=O)/C(=N\NC(=S)NO)c2cc(F)ccc21	10.1 µM (≈ 3.13 µg/mL)	47.2 µM	599 µM		
CONC(=S)N/N=C1\C(=O)N(CN2CCN(c3ccccc3)CC2)c2ccc(Cl)cc21	13.6 µM (≈ 6.25 µg/mL)	17.7 µM	267 µM		
COc1c(N2CCN(CN3C(=O)/C(=N\NC(=S)NO)c4cc(F)ccc43)C(C)C2)c(F)cc2c(=O)c(C(=O)O)cn(C3CC3)c12 (configuration not stated)	0.16 µM (≈ 0.103 µg/mL)	4.18 µM	206 µM		
CONC(=S)N/N=C1\C(=O)N(CN2CCN(c3cc4c(cc3F)c(=O)c(C(=O)O)cn4C3CC3)CC2)c2ccc(Cl)cc21	0.64 µM (≈ 0.402 µg/mL)	11 µM	143 µM		
CO[C@H]1/C=C/O[C@@]2(C)Oc3c(C)c(O)c4c(O)c(c(/C=N/N5CCN(C)CC5)c(O)c4c3C2=O)NC(=O)/C(C)=C\C=C\[C@H](C)[C@H](O)[C@@H](C)[C@@H](O)[C@@H](C)[C@H](OC(C)=O)[C@@H]1C [RIFAMPIN]				15.2 µM (≈ 12.5 µg/mL)	0.12 µM (≈ 0.0988 µg/mL)
CONC(=S)N/N=C1\C(=O)N(CN2CCN(c3ccc(OC)cc3)CC2)c2ccc(F)cc21	6.14 µM (≈ 2.9 µg/mL)	12.7 µM	276 µM		
CONC(=S)N/N=C1\C(=O)N(CN2CCOCC2)c2ccc(Cl)cc21	4.06 µM (≈ 1.56 µg/mL)	28.4 µM	322 µM		
